Published values of several laboratories.
Protocols differ between the studies behind these lines.
Target: 5-hydroxytryptamine receptor 3A (HTR3A, Homo sapiens, UniProt P46098)
Concentration: 10 µM
Sequence (P46098 24-478, as in one of the studies): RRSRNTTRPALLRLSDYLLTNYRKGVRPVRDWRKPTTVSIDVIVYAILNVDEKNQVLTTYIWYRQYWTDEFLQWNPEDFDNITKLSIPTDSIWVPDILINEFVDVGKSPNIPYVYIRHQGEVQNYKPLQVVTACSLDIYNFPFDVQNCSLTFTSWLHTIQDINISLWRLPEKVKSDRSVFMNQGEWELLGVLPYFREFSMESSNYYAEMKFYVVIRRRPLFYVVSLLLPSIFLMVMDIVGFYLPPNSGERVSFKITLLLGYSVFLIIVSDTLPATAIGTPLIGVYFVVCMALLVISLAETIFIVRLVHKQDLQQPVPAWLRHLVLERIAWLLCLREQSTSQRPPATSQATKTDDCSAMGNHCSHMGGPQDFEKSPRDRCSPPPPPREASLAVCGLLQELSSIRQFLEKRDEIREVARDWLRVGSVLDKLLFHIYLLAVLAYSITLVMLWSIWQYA

SMILES	assay	quantity	value
C[C@H](C(=O)N[C@H]1COc2ccccc2[C@@H]1S(C)(=O)=O)c1ccc(F)cc1	cell-free assay	inhibition	6%
CC(C)Cn1cnc2c(N)nc3ccccc3c21	ligand displacement, radioligand	inhibition	8%
c1ccc(C(NCCNC(c2ccccc2)c2ccccc2)c2ccccc2)cc1	cell-free assay	inhibition	-16%
Cc1c(N2CCNCC2)nc2ccc(Br)cc2c1C(=O)NC[C@H](CCC(=O)O)c1ccccc1Cl	cell-free assay	inhibition	86%
Clc1ccc2c(C3CCN(CCc4c[nH]c5ccccc45)CC3)c[nH]c2c1	ligand displacement, radioligand	inhibition	38%
COc1cc2c3c(c1OC)-c1cc4c(cc1CC3N(C)CC2)OCO4 (racemic)	ligand displacement, radioligand	inhibition	44.6%
CCN(CC)CCCC[C@H](NC(=O)[C@H](CC(C)C)NC(=O)[C@H](C)NC(=O)[C@H](Cc1ccccc1)NC(=O)c1ccc(C(C)(C)C)cc1)C(=O)N[C@@H](CO)C(=O)OC	ligand displacement, radioligand	inhibition	-21%
Cn1cncc1[C@@](O)(COc1ccc(C#N)cc1-c1ccc(OC(F)(F)F)cc1)c1ccc(C#N)cc1	cell-free assay	inhibition	-0.62%
Nc1ncc(-c2nc(N3CCOCC3)nc(N3CCOCC3)n2)c(C(F)F)n1	cell-free assay	remaining signal	100%
CC(C)N1CCC[C@H]1CNC(=O)c1cn(C2CCCC2)c(=O)c2c1c1ccccc1n2C	ligand displacement, radioligand	inhibition	-4%
COc1ccc(N=Nc2ccc3[nH]cc(CCN(C)C)c3c2)cc1	ligand displacement, radioligand	inhibition	< 50%
